Drawing on ChEMBL document CHEMBL1145022, “Hydantoin-substituted 4,6-dichloroindole-2-carboxylic acids as ligands with high affinity for the glycine binding site of the NMDA receptor” (J Med Chem, 2003), this text covers logP, IA and inhibition for five molecules.

Data set [1] is described as follows: Partition coefficient (logP). The format is physicochemical. Conditions: octanol/water. The gist of the method:
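Potentiometric titration in n-octanol/water; each Log P value is the mean of at least three independent experiments.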

The target in data set [2] is T1, Sodium channel alpha subunits; brain (Types I, II, III) (Rattus norvegicus) (UniProt P04775+P04774+P08104). The data set can be described thus: Affinity for sodium channel site 2 up to 10 uM; Inactive. Format: protein assay.
T1 sequence (P04775 whole entry, looked up, other chains not shown): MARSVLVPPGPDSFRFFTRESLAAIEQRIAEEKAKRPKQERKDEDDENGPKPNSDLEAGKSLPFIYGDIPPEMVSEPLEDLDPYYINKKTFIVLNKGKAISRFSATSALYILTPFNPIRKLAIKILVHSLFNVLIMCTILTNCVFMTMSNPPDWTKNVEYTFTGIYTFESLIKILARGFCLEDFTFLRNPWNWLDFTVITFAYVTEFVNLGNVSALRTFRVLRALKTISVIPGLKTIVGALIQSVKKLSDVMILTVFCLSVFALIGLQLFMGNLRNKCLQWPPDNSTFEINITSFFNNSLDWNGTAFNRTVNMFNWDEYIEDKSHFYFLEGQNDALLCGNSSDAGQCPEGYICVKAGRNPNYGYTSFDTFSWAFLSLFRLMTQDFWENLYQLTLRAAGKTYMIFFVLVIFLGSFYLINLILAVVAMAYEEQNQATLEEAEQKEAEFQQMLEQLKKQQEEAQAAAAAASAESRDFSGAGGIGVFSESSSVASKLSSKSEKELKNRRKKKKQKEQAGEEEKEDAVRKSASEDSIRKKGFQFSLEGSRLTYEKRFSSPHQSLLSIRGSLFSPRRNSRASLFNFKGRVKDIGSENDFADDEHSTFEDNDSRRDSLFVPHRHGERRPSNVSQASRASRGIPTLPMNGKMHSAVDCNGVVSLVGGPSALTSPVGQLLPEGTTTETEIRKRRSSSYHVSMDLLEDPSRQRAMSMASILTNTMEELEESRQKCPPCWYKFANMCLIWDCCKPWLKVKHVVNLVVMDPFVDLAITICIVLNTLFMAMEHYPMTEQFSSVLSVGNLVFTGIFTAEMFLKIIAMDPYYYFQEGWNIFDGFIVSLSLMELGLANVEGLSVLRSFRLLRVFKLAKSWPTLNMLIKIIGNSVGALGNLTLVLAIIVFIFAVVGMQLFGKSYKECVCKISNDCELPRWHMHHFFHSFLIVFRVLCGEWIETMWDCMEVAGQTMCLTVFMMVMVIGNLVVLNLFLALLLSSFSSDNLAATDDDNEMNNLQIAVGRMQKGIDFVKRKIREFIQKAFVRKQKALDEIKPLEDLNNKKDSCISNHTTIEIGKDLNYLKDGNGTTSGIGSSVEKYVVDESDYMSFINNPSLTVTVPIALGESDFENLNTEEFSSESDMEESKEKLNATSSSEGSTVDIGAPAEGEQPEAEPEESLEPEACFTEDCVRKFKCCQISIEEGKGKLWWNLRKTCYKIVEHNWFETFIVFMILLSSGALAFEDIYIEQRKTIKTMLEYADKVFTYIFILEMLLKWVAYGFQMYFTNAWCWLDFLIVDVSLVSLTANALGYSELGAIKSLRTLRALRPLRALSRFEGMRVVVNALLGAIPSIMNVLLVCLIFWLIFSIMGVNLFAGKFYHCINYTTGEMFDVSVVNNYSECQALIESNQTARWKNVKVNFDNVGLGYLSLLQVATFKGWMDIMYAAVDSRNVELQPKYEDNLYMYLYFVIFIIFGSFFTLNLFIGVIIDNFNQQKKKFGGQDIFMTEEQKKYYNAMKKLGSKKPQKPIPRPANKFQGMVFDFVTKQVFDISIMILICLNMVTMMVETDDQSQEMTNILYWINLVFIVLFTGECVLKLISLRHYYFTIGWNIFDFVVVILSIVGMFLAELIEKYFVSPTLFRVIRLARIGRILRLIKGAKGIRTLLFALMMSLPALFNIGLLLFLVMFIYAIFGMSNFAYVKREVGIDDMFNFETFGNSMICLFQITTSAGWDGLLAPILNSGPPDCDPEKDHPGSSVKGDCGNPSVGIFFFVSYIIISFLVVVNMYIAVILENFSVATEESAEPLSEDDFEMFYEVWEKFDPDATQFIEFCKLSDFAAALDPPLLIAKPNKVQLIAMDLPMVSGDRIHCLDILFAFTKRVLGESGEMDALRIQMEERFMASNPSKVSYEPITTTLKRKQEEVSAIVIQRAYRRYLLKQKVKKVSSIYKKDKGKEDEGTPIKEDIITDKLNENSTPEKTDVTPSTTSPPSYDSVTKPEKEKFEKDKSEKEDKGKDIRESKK
T1 sequence (P08104 whole entry, looked up, other chains not shown): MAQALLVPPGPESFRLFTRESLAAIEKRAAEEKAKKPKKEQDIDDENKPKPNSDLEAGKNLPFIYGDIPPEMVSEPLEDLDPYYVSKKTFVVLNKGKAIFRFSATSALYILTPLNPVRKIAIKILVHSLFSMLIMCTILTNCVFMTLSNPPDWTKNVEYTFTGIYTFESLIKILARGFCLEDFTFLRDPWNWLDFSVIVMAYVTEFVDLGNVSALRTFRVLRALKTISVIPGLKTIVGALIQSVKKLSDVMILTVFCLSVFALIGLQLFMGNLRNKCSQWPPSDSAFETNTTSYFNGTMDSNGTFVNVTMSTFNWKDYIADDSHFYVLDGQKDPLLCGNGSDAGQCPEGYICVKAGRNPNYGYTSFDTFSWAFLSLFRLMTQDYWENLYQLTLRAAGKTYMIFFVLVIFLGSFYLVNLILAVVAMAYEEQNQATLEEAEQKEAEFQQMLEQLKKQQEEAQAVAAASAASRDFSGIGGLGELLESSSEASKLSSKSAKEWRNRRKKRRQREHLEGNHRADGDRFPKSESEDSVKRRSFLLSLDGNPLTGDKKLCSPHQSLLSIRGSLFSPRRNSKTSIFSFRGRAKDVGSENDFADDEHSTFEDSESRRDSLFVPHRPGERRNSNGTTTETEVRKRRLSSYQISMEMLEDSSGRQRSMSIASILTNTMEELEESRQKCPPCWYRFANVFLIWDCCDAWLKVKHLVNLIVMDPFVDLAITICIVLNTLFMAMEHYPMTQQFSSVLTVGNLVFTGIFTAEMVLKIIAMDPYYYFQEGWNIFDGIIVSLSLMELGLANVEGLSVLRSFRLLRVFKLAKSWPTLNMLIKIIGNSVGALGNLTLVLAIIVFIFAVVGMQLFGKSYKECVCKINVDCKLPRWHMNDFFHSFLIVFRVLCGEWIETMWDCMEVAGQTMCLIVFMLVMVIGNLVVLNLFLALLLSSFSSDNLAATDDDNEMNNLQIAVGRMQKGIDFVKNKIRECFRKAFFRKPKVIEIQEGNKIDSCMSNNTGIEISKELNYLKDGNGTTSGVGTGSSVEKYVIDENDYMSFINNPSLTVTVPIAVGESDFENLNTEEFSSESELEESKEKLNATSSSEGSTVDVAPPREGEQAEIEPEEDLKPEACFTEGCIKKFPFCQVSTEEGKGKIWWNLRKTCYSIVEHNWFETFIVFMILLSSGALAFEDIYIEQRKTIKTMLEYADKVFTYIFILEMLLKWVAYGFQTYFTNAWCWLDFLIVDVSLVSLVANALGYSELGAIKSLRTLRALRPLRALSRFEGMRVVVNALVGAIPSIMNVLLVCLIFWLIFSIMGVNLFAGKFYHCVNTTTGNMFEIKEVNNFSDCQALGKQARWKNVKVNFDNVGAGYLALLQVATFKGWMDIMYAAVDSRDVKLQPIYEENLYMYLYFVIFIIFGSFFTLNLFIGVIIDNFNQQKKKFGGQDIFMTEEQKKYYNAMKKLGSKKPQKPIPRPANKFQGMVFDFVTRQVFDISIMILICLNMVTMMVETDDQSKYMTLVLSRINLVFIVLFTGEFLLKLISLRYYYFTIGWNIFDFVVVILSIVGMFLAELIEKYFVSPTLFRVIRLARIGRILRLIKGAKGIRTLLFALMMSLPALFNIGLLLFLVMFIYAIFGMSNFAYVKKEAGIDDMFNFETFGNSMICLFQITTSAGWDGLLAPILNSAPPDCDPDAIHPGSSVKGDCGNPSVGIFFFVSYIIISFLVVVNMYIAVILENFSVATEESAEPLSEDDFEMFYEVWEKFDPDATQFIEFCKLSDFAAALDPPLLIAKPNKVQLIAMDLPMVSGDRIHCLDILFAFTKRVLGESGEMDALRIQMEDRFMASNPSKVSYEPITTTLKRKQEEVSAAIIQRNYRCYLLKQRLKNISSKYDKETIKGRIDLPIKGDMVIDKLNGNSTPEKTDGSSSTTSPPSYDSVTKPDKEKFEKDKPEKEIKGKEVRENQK
The target in data set [3] is T1, Sodium channel alpha subunits; brain (Types I, II, III) (Rattus norvegicus). The data set can be described thus: Inhibition of [3H]batrachotoxin binding to rat brain sodium channels at 1 uM.
The target is the same in data set [4]. Briefly: Inhibition of [3H]batrachotoxin binding to rat brain sodium channels at 10 uM.
For data set [5] the target is unchanged. The data set can be described thus: Inhibition of [3H]batrachotoxin binding to rat brain sodium channels at 0.1 uM.

Activity calls are given as the source filed them. The calls are words filed in the database; no cut-off is given here.

`O=C(NCc1c(C(=O)O)[nH]c2cc(Cl)cc(Cl)c12)c1ccccc1` had a logP in data set [1] of 2.36. On the same count and under the same terms, the result for `O=C(O)c1[nH]c2cc(Cl)cc(Cl)c2c1CNS(=O)(=O)c1ccccc1` reads 3.1. As to `O=C(O)c1[nH]c2cc(Cl)cc(Cl)c2c1CN1CC(=O)N(c2ccccc2)C1=O`, the IA result in data set [2] was “inactive”. The logP in data set [1] worked out at 2.16. For `CC(C)C1C(=O)N(c2ccccc2)C(=O)N1Cc1c(C(=O)O)[nH]c2cc(Cl)cc(Cl)c12` (stereo not drawn), the inhibition in data set [3] was 8%; in data set [4] it was 29%; in data set [5], 11%. `O=C(NCc1c(C(=O)O)[nH]c2cc(Cl)cc(Cl)c12)Nc1ccccc1` registered a lipophilicity (logP) in data set [1] of 2.83.
